According to ChEMBL document CHEMBL1142636 (2000):
In brackets after ≈: the same amount, converted by molar mass.

How the values were obtained:
U-251 = experiment: Growth inhibition of human U251 cells; format: functional
Summary of the method: (§1)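 Tested at the NCI in its human disease-oriented in vitro screen of 60 tumour cell lines, following the Monks et al. methods. Activity is expressed as GI50, given as log molar values.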

KM-20L2 = experiment: Growth inhibition of human KM20L2 cells; format: functional
NCI-H322M = experiment: Growth inhibition of human NCI-H322M cells; format: functional
SR = experiment: Growth inhibition of human SR cells; format: functional; summary of the method: as §1
COLO 205 = experiment: Growth inhibition of human COLO205 cells; format: functional; conditions: for EC50: read-out: ED50 (the source's name)
HOP-62 = experiment: Growth inhibition of human HOP62 cells; format: functional
TK-10 = experiment: Growth inhibition of human TK10 cells; format: functional; summary of the method: as §1
[1] = Growth inhibition of human DMS144 cells; format: functional
CCRF-CEM = experiment: Growth inhibition of human CCRF-CEM cells; format: functional
KM12 = experiment: Growth inhibition of human KM12 cells; format: functional
Malme-3M = experiment: Growth inhibition of human MALME-3M cells; format: functional
SK-MEL-5 = experiment: Growth inhibition of human SK-MEL-5 cells; format: functional; conditions: for EC50: read-out: ED50 (the source's name); summary of the method: as §1
DMS-273 = experiment: Growth inhibition of human DMS273 cells; format: functional
[2] = Growth inhibition of human OVACR8 cells; format: functional
SNB-75 = experiment: Growth inhibition of human SNB75 cells; format: functional; summary of the method: as §1
[3] = Growth inhibition of human LXFL529 cells; format: functional; conditions: LXFL 529
HCC 2998 = experiment: Growth inhibition of human HCC2998 cells; format: functional
[4] = Growth inhibition of human OVACR5 cells; format: functional
SN12C = experiment: Growth inhibition of human SN12C cells; format: functional; summary of the method: as §1
[5] = Growth inhibition of human […] cells; format: functional
M14 = experiment: Growth inhibition of human M14 cells; format: functional
[6] = Growth inhibition of human RPMI8266 cells; format: functional
NCI-H226 = experiment: Growth inhibition of human NCI-H226 cells; format: functional
SF-539 = experiment: Growth inhibition of human SF539 cells; format: functional; summary of the method: as §1
HT-29 = experiment: Growth inhibition of human HT29 cells; format: functional
NCI-H522 = experiment: Growth inhibition of human NCI-H522 cells; format: functional
LOX IMVI = experiment: Growth inhibition of human LOX IMVI cells; format: functional
DLD-1 = experiment: Growth inhibition of human DLD1 cells; format: functional
HCT-116 = experiment: Growth inhibition of human HCT116 cells; format: functional
SK-MEL-28 = experiment: Growth inhibition of human SK-MEL-28 cells; format: functional; summary of the method: as §1
SK-OV-3 = experiment: Growth inhibition of human SK-OV-3 cells; format: functional; summary of the method: as §1
UACC-62 = experiment: Growth inhibition of human UACC62 cells; format: functional; summary of the method: as §1
SF-268 = experiment: Growth inhibition of human SF268 cells; format: functional; summary of the method: as §1
MOLT-4 = experiment: Growth inhibition of human MOLT4 cells; format: functional
A549 = experiment: Growth inhibition of human A549 cells; format: functional
IGROV-1 = experiment: Growth inhibition of human IGROV1 cells; format: functional
M19-MEL = experiment: Growth inhibition of human M19-MEL cells; format: functional
NCI-H460 = experiment: Growth inhibition of human NCI-H460 cells; format: functional
SK-MEL-2 = experiment: Growth inhibition of human SK-MEL-2 cells; format: functional; summary of the method: as §1
ACHN = experiment: Growth inhibition of human ACHN cells; format: functional
K562 = experiment: Growth inhibition of human K562 cells; format: functional
SNB-19 = experiment: Growth inhibition of human SNB19 cells; format: functional; summary of the method: as §1
XF498 = experiment: Growth inhibition of human XF498 cells; format: functional; summary of the method: as §1
UO-31 = experiment: Growth inhibition of human UO31 cells; format: functional; summary of the method: as §1
[7] = Growth inhibition of human HL60(TB) cells; format: functional, HL-60(TB); conditions: HL-60
HCT-15 = experiment: Growth inhibition of human HCT15 cells; format: functional
SW-620 = experiment: Growth inhibition of human SW620 cells; format: functional; summary of the method: as §1
HOP-92 = experiment: Growth inhibition of human HOP92 cells; format: functional
786-0 = experiment: Growth inhibition of human 786-0 cells; format: functional
KB = experiment: Growth inhibition of human KB cells; format: functional; conditions: read-out: ED50 (the source's name)
Summary of the method: (§2)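 In-house cytotoxicity assay following an NCI protocol, run on a panel of human tumour lines: KB nasopharyngeal epidermoid carcinoma and HCT-8 ileocecal adenocarcinoma. Potency is reported as ED50 in µg/mL.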

HCT-8 = experiment: Growth inhibition of human HCT8 cells; format: functional; conditions: read-out: ED50 (the source's name); summary of the method: as §2
[8] = Growth inhibition of human OVACR4 cells; format: functional
RXF 393 = experiment: Growth inhibition of human […] cells; format: functional

Compound: COc1cc(Cc2c(C)cc(OC)c3[nH]c4ccccc4c23)cc2c1[nH]c1ccccc12
- GI50 (U-251): 5.01 µM
- GI50 (KM-20L2): 5.25 µM
- GI50 (NCI-H322M): 7.24 µM
- GI50 (SR): 7.76 µM
- GI50 (COLO 205): 12 µM
- GI50 (HOP-62): 5.5 µM
- GI50 (TK-10): 12 µM
- GI50 [1]: 10.5 µM
- GI50 (CCRF-CEM): 8.51 µM
- GI50 (KM12): 5.37 µM
- GI50 (Malme-3M): 4.47 µM
- GI50 (SK-MEL-5): 3.98 µM
- GI50 (DMS-273): 7.59 µM
- GI50 [2]: 4.57 µM
- GI50 (SNB-75): 5.75 µM
- GI50 [3]: 4.17 µM
- GI50 (HCC 2998): 5.37 µM
- GI50 [4]: 5.01 µM
- GI50 (SN12C): 6.46 µM
- GI50 [5]: 5.37 µM
- GI50 (M14): 5.13 µM
- GI50 [6]: 10 µM
- GI50 (NCI-H226): 4.68 µM
- GI50 (SF-539): 4.57 µM
- GI50 (HT-29): 7.76 µM
- GI50 (NCI-H522): 5.01 µM
- GI50 (LOX IMVI): 3.89 µM
- GI50 (DLD-1): 8.91 µM
- GI50 (HCT-116): 9.12 µM
- GI50 (SK-MEL-28): 8.71 µM
- GI50 (SK-OV-3): 8.71 µM
- GI50 (UACC-62): 5.62 µM
- GI50 (SF-268): 6.92 µM
- GI50 (MOLT-4): 5.75 µM
- GI50 (A549): 5.75 µM
- GI50 (IGROV-1): 9.12 µM
- GI50 (M19-MEL): 9.77 µM
- GI50 (NCI-H460): 5.13 µM
- GI50 (SK-MEL-2): 3.98 µM
- GI50 (ACHN): 4.68 µM
- GI50 (K562): 7.24 µM
- GI50 (SNB-19): 5.89 µM
- GI50 (XF498): 6.03 µM
- GI50 (UO-31): 6.03 µM
- GI50 [7]: 7.94 µM
- GI50 (HCT-15): 6.92 µM
- GI50 (SW-620): 8.13 µM
- GI50 (HOP-92): 7.59 µM
- GI50 (786-0): 5.37 µM

Compound: COc1ccc2[nH]c3c(c2c1)C(=O)C(C)=CC3=O
- EC50 (COLO 205): 0.87 µg/mL (≈ 3.61 µM)
- EC50 (KB): 0.76 µg/mL (≈ 3.15 µM)
- EC50 (SK-MEL-5): 0.55 µg/mL (≈ 2.28 µM)
- EC50 (HCT-8): 7.91 µg/mL (≈ 32.8 µM)

Compound: CC1=CC(=O)c2[nH]c3ccc(C)cc3c2C1=O
- EC50 (COLO 205): 3.52 µg/mL (≈ 15.6 µM)
- EC50 (KB): 0.92 µg/mL (≈ 4.08 µM)
- EC50 (SK-MEL-5): 0.66 µg/mL (≈ 2.93 µM)
- EC50 (HCT-8): 6.49 µg/mL (≈ 28.8 µM)

Compound: CC(C)=CCCC1(C)C=Cc2c(ccc3c2[nH]c2cc(O)c(C)cc23)O1 (stereo unspecified)
- GI50 (U-251): 4.57 µM
- GI50 (KM-20L2): 5.25 µM
- GI50 (NCI-H322M): 6.61 µM
- GI50 (SR): 5.5 µM
- GI50 (HOP-62): 4.79 µM
- GI50 (TK-10): 16.6 µM
- GI50 [1]: 7.08 µM
- GI50 (CCRF-CEM): 5.01 µM
- GI50 (KM12): 4.79 µM
- GI50 (Malme-3M): 5.25 µM
- GI50 (SK-MEL-5): 4.9 µM
- GI50 (DMS-273): 5.01 µM
- GI50 [2]: 3.8 µM
- GI50 (SNB-75): 12.9 µM
- GI50 [3]: 5.13 µM
- GI50 (HCC 2998): 4.68 µM
- GI50 [4]: 19.5 µM
- GI50 (SN12C): 4.68 µM
- GI50 [5]: 4.79 µM
- GI50 (M14): 3.89 µM
- GI50 [6]: 6.61 µM
- GI50 (NCI-H226): 7.08 µM
- GI50 (SF-539): 4.57 µM
- GI50 (HT-29): 4.9 µM
- GI50 (NCI-H522): 3.89 µM
- GI50 (LOX IMVI): 4.57 µM
- GI50 [8]: 7.94 µM
- GI50 (DLD-1): 8.91 µM
- GI50 (HCT-116): 8.71 µM
- GI50 (UACC-62): 9.33 µM
- GI50 (SF-268): 5.01 µM
- GI50 (MOLT-4): 4.17 µM
- GI50 (A549): 6.61 µM
- GI50 (M19-MEL): 6.92 µM
- GI50 (NCI-H460): 4.68 µM
- GI50 (SK-MEL-2): 6.46 µM
- GI50 (ACHN): 6.76 µM
- GI50 (K562): 5.62 µM
- GI50 (RXF 393): 5.25 µM
- GI50 (SNB-19): 25.1 µM
- GI50 [7]: 9.55 µM
- GI50 (HCT-15): 5.01 µM
- GI50 (SW-620): 4.68 µM
- GI50 (HOP-92): 4.27 µM
- GI50 (786-0): 4.27 µM

Compound: COc1cccc2c3c([nH]c12)C(=O)C=C(C)C3=O
- EC50 (COLO 205): 4.22 µg/mL (≈ 17.5 µM)
- EC50 (KB): 4.95 µg/mL (≈ 20.5 µM)
- EC50 (SK-MEL-5): 3.55 µg/mL (≈ 14.7 µM)
- EC50 (HCT-8): 5.3 µg/mL (≈ 22 µM)
